The source made the active and inactive calls. The calls are words filed in the database; no cut-off is given here.

Here are results for one molecule from ChEMBL document CHEMBL4145686, “Discovery of a Potent and Selective Steroidal Glucocorticoid Receptor Antagonist (ORIC-101)” (J Med Chem, 2018).

Data set [1] concerns Mus musculus. In words: In-vivo antagonist activity at GR in nude mouse xenografted with human OVCAR5 cells assessed as reduction in dexamethasone-induced FKBP5 gene expression at 25 to 75 mg/kg, po dosed as gavage and measured after 6 hrs by RT-qPCR method. The data set is classed as functional, organism-based. In outline: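 OVCAR5 xenograft mice received dexamethasone 0.5 mg/kg by intraperitoneal injection with or without a single oral gavage dose of the antagonist at 25, 50 or 75 mg/kg. Tumors and plasma collected 6 h later. Tumor FKBP5 mRNA measured by RT-qPCR. Unbound plasma concentration of the antagonist determined, n = 4 mice per group. FKBP5 effects tested by one-way ANOVA with Dunnett's test versus the vehicle group.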

The nature of data set [2]: Cmax in mini pig at 10 mg/kg, po. The note with it: in vivo. On the set-up: dose 10 mg/kg, route oral. The data set is classed as ADME, organism-based, Sus scrofa.
The test system of data set [3] is OVCAR-5. The data set can be described thus: Antitumor activity against human OVCAR5 cells xenografted in chronic cortisol treated nude mouse assessed as reduction in tumor volume at 75 mg/kg, po BID dosed via gavage. It counts as functional, organism-based. In outline: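 Cortisol given in drinking water at 100 mg/L before tumor implantation and throughout the study. Mice bearing established OVCAR5 xenografts, n = 10 per group. Gemcitabine 100 mg/kg and carboplatin 60 mg/kg given every 3 days for 4 doses. Antagonist given at 75 mg/kg twice daily by oral gavage for the whole study. Tumor volume tracked, mean ± SEM, with significance assessed on day 21.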

In data set [4] the target is T1, Androgen receptor (Homo sapiens, UniProt P10275).
T1 sequence (P10275 whole entry): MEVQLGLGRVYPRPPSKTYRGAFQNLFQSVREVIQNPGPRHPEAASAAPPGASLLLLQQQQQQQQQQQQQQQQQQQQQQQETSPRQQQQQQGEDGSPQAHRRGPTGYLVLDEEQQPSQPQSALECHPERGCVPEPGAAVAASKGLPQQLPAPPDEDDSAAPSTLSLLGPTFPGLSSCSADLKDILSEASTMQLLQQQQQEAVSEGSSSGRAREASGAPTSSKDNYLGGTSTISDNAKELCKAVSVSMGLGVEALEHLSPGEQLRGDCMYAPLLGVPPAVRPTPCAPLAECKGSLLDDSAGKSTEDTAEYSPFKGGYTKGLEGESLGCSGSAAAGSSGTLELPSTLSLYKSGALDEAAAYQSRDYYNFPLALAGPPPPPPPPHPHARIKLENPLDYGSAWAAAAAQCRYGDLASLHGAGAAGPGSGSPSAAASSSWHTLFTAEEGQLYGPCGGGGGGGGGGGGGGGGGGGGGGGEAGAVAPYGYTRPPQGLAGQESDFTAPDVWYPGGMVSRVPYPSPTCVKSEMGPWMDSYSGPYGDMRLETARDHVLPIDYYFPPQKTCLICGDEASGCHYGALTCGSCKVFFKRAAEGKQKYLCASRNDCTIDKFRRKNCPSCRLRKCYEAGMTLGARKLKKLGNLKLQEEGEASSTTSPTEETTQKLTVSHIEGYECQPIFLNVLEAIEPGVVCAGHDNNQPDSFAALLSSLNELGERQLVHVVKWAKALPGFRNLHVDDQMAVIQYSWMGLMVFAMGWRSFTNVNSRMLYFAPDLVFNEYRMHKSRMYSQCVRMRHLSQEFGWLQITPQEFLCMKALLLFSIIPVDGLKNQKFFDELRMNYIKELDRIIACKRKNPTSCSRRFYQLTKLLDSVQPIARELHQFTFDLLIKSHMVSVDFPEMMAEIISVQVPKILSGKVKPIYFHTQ
In words: Antagonist activity at AR (unknown origin) expressed in human LNCaP cells assessed as reduction in R1881-induced response incubated for 20 hrs by luciferase reporter gene assay. The data set is classed as cell-based.

For data set [5], the system named is OVCAR-5. The data set can be described thus: Potentiation of carboplatin-induced antitumor activity against human OVCAR5 cells xenografted in chronic cortisol treated nude mouse assessed as reduction in tumor volume at 75 mg/kg, po BID dosed via gavage co-treated with gencitabine at 60 mg/kg dosed every 3 days for 4 doses. It counts as functional, organism-based.

Data set [6] is described as follows: Antagonist activity at GR in monkey PBMC assessed as reduction in dexamethasone-induced FKBP5 gene expression incubated for 6 hrs by RT-qPCR method. The data set is classed as cell-based. The note with it: Macaca mulatta.
The target of data set [7] is T1, Androgen receptor. The data set can be described thus: Agonist activity at AR in human MDA-MB-453 cells assessed as increase in CLDN8 gene expression at 111 to 333 nM incubated for 24 hrs by RT-qPCR method. Conditions: mda-mb-453, 24 h, 0.333 µM. It counts as cell-based.
Data set [8] deals with Cytochrome P450 3A4 (Homo sapiens, UniProt P08684). The data set can be described thus: Inhibition of CYP3A4 (unknown origin) using midazolam as substrate. The data set is classed as ADME.
Cytochrome P450 3A4, sequence (P08684 whole entry): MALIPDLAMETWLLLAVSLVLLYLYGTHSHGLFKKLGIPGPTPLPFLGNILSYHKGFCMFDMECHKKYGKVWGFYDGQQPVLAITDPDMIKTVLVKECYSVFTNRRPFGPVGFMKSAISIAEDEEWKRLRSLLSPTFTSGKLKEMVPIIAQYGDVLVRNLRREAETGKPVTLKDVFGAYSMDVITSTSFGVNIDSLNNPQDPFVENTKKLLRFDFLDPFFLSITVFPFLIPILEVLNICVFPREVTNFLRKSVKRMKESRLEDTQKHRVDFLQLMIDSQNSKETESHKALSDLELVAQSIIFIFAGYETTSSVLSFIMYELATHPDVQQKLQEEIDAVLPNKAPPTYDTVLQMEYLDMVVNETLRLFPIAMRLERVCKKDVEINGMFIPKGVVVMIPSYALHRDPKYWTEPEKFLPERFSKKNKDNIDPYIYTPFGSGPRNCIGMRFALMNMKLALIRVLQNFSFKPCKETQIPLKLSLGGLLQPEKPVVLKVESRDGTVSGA
Data set [9] has as its target T1, Androgen receptor. In words: Agonist activity at AR in human LNAR cells assessed as increase in PSA gene expression at 100 nM incubated for 24 hrs by RT-qPCR method. The data set is classed as cell-based. Conditions: 0.1 µM.
For data set [10], the target named is T2, Glucocorticoid receptor (Sus scrofa) (UniProt Q9N1U3).
T2 sequence (whole entry): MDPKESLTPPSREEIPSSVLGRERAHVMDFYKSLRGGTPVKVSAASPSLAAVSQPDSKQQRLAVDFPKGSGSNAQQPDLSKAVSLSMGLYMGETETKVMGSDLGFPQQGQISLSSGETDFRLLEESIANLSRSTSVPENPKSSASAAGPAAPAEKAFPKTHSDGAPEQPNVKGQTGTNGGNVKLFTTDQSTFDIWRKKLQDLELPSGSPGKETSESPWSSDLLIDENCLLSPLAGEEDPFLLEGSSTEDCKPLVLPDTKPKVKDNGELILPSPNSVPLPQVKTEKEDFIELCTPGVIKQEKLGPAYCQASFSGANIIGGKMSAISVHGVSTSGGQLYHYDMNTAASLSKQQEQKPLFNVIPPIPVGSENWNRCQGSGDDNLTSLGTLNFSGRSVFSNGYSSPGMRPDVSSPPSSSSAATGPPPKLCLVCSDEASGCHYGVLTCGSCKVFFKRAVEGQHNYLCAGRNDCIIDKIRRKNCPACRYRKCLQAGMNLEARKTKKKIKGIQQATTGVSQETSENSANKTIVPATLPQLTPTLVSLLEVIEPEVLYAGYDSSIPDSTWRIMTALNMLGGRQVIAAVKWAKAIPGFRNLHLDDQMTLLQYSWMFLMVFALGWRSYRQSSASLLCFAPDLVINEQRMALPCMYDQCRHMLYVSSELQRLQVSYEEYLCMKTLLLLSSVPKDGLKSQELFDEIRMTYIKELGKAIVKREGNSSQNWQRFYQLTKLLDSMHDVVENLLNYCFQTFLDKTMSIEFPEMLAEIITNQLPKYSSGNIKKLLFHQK
The data set can be described thus: (§1) Antagonist activity at GR in mini pig PBMC assessed as reduction in dexamethasone-induced GILZ gene expression incubated for 24 hrs by RT-qPCR method. It counts as cell-based.

In data set [11] the target is T3, Glucocorticoid receptor (Sus scrofa, UniProt Q9N1U3).
T3 sequence (Q9N1U3 whole entry): T2 sequence (whole entry)
The data set is described as §1. The data set is classed as cell-based.

Data set [12] can be described thus: AUC in mouse at 5 mg/kg, po. It counts as ADME, organism-based. Conditions: in vivo.

For the molecule `CC(C)N(C)c1ccc([C@H]2C[C@@]3(C)[C@@H](CC[C@@]3(O)C#CC(C)(C)C)[C@@H]3CCC4=CC(=O)CC[C@@H]4[C@H]32)cc1`, the inhibition entry in data set [1] and in data set [10] was “Dose-dependent effect” throughout. This molecule yielded a Cmax in data set [2] of 153 ng/mL. Also, the TGI entry in data set [3] is “inactive”. The IC50 in data set [4] is 484 nM; in data set [6] it was 11.1 nM; in data set [8], 1600 nM; in data set [11], 181 nM. Besides, the result in data set [5] was Active. In addition, the Activity entry in data set [7] and in data set [9] was “Not Active” each time. In [12], this molecule came in with an AUC of 644 ng·h/mL.
